# In ChEMBL document CHEMBL1165950, “Design and synthesis of new potent anticancer pyrazoles with high FLT3 kinase inhibitory selectivity” (Bioorg Med Chem, 2010):
# Key:
# Type in all cases: functional
# SK-MEL-28 = test: Cytotoxicity against human SK-MEL-28 cells assessed as cell growth at 10 uM; conditions: read-out: Activity
# In short: (§1)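 NCI-60 screen: cells grown in RPMI 1640 with 5% FBS and 2 mM L-glutamine, plated at 5000–40,000 cells/well according to doubling time, and preincubated 24 h at 37 °C, 5% CO2. The single 10 µM dose (DMSO stock) was added, then incubated 48 h. Cells were TCA-fixed and stained with 0.4% SRB, read at 515 nm, and growth % calculated against time-zero and control plates.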
# OVCAR-3 = test: Cytotoxicity against human OVCAR-3 cells assessed as cell growth at 10 uM; conditions: read-out: Activity; in short: as §1
# SR = test: Cytotoxicity against human SR cells assessed as cell growth at 10 uM; conditions: read-out: Activity; in short: as §1
# NCI/ADR-RES = test: Cytotoxicity against human NCI/ADR-RES cells assessed as cell growth at 10 uM; conditions: read-out: Activity; in short: as §1
# M14 = test: Cytotoxicity against human M14 cells assessed as cell growth at 10 uM; conditions: read-out: Activity; in short: as §1
# RXF 393 = test: Cytotoxicity against human RXF393 cells assessed as cell growth at 10 uM; conditions: read-out: Activity; in short: as §1
# [1] = Growth inhibition of human NCI60 cells at 10 uM after 48 hrs by sulforhodamine B assay relative to control; conditions: NCI60, 48 h, read-out: GI
# In short: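 Single-dose NCI screen at 10 µM across the 60-line panel, 48 h exposure at 37 °C after a 24 h preincubation. Adherent cells were fixed with cold TCA and stained with 0.4% SRB, and absorbance was read at 515 nm. Inhibition % was taken as 100 minus growth %, and the mean across all lines was reported.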
# HCT-116 = test: Cytotoxicity against human HCT116 cells assessed as cell growth at 10 uM; conditions: read-out: Activity
# In short: (§2)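 Single-dose NCI-60 screen at 10 µM. Cells were grown in RPMI 1640 with 5% FBS and 2 mM L-glutamine, then treated for 48 h at 37 °C. Protein was measured by SRB staining with absorbance at 515 nm. Percentage growth was recorded, and inhibition percentage was calculated as 100 minus growth percentage.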
# UO-31 = test: Cytotoxicity against human UO31 cells assessed as cell growth at 10 uM; conditions: read-out: Activity; in short: as §1
# [2] = Cytotoxicity against human […] cells assessed as cell growth at 10 uM; conditions: read-out: Activity; in short: as §1
# SK-MEL-5 = test: Cytotoxicity against human SK-MEL-5 cells assessed as cell growth at 10 uM; conditions: read-out: Activity; in short: as §1
# CAKI-1 = test: Cytotoxicity against human Caki1 cells assessed as cell growth at 10 uM; conditions: read-out: Activity; in short: as §2
# DU-145 = test: Cytotoxicity against human DU145 cells assessed as cell growth at 10 uM; conditions: read-out: Activity; in short: as §2
# ACHN = test: Cytotoxicity against human ACHN cells assessed as cell growth at 10 uM; conditions: read-out: Activity; in short: as §2
# A549 = test: Cytotoxicity against human A549 cells assessed as cell growth at 10 uM; conditions: read-out: Activity; in short: as §2
# PC-3 = test: Cytotoxicity against human PC3 cells assessed as cell growth at 10 uM; conditions: read-out: Activity; in short: as §1
# SF-295 = test: Cytotoxicity against human SF295 cells assessed as cell growth at 10 uM; conditions: read-out: Activity; in short: as §1
# NCI-H322M = test: Cytotoxicity against human NCI-H322M cells assessed as cell growth at 10 uM; conditions: read-out: Activity; in short: as §1
# SK-MEL-2 = test: Cytotoxicity against human SK-MEL-2 cells assessed as cell growth at 10 uM; conditions: read-out: Activity; in short: as §1
# UACC-62 = test: Cytotoxicity against human UACC62 cells assessed as cell growth at 10 uM; conditions: read-out: Activity; in short: as §1
# HOP-92 = test: Cytotoxicity against human HOP92 cells assessed as cell growth at 10 uM; conditions: read-out: Activity; in short: as §2
# LOX IMVI = test: Cytotoxicity against human LOXIMVI cells assessed as cell growth at 10 uM; conditions: read-out: Activity; in short: as §1
# UACC-257 = test: Cytotoxicity against human UACC257 cells assessed as cell growth at 10 uM; conditions: read-out: Activity; in short: as §1
# TK-10 = test: Cytotoxicity against human TK10 cells assessed as cell growth at 10 uM; conditions: read-out: Activity; in short: as §1
# A498 = test: Cytotoxicity against human A498 cells assessed as cell growth at 10 uM; conditions: read-out: Activity; in short: as §2
# HT-29 = test: Cytotoxicity against human HT-29 cells assessed as cell growth at 10 uM; conditions: read-out: Activity; in short: as §2
# OVCAR-4 = test: Cytotoxicity against human OVCAR4 cells assessed as cell growth at 10 uM; conditions: read-out: Activity; in short: as §1
# OVCAR-8 = test: Cytotoxicity against human OVCAR8 cells assessed as cell growth at 10 uM; conditions: read-out: Activity; in short: as §1
# SF-268 = test: Cytotoxicity against human SF268 cells assessed as cell growth at 10 uM; conditions: read-out: Activity; in short: as §1
# SN12C = test: Cytotoxicity against human SN12C cells assessed as cell growth at 10 uM; conditions: read-out: Activity; in short: as §1
# MDA-MB-435 = test: Cytotoxicity against human MDA-MB-435 cells assessed as cell growth at 10 uM; conditions: read-out: Activity; in short: as §1
# NCI-H460 = test: Cytotoxicity against human NCI-H460 cells assessed as cell growth at 10 uM; conditions: read-out: Activity; in short: as §1
# Malme-3M = test: Cytotoxicity against human MALME-3M cells assessed as cell growth at 10 uM; conditions: read-out: Activity; in short: as §1
# IGROV-1 = test: Cytotoxicity against human IGROV1 cells assessed as cell growth at 10 uM; conditions: read-out: Activity; in short: as §2
# [3] = Cytotoxicity against human Hs 578T cells assessed as cell growth at 10 uM; conditions: read-out: Activity; in short: as §2
# BT-549 = test: Cytotoxicity against human BT549 cells assessed as cell growth at 10 uM; conditions: read-out: Activity; in short: as §2
# HL-60(TB) = test: Cytotoxicity against human HL-60(TB) cells assessed as cell growth at 10 uM; conditions: read-out: Activity
# In short: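 NCI 60-cell panel screen at a single concentration of 10 µM. Cells are grown in RPMI 1640 with 5% FBS and 2 mM L-glutamine and read by SRB protein staining at 515 nm. Percent growth is measured relative to time-zero and untreated controls; inhibition % is 100 minus growth %.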
# NCI-H522 = test: Cytotoxicity against human NCI-H522 cells assessed as cell growth at 10 uM; conditions: read-out: Activity; in short: as §1
# MDA-MB-231 = test: Cytotoxicity against human MDA-MB-231 cells assessed as cell growth at 10 uM; conditions: read-out: Activity; in short: as §1
# MCF7 = test: Cytotoxicity against human MCF7 cells assessed as cell growth at 10 uM; conditions: read-out: Activity; in short: as §1
# MDA-MB-468 = test: Cytotoxicity against human MDA-MB-468 cells assessed as cell growth at 10 uM; conditions: read-out: Activity; in short: as §1
# U-251 = test: Cytotoxicity against human U251 cells assessed as cell growth at 10 uM; conditions: read-out: Activity; in short: as §1
# SW-620 = test: Cytotoxicity against human SW620 cells assessed as cell growth at 10 uM; conditions: read-out: Activity; in short: as §1
# SNB-19 = test: Cytotoxicity against human SNB19 cells assessed as cell growth at 10 uM; conditions: read-out: Activity; in short: as §1
# COLO 205 = test: Cytotoxicity against human COLO205 cells assessed as cell growth at 10 uM; conditions: read-out: Activity; in short: as §2
# NCI-H226 = test: Cytotoxicity against human NCI-H226 cells assessed as cell growth at 10 uM; conditions: read-out: Activity; in short: as §1
# 786-0 = test: Cytotoxicity against human 786-0 cells assessed as cell growth at 10 uM; conditions: read-out: Activity; in short: as §2
# T47D = test: Cytotoxicity against human T47D cells assessed as cell growth at 10 uM; conditions: read-out: Activity; in short: as §1
# HCC 2998 = test: Cytotoxicity against human HCC2998 cells assessed as cell growth at 10 uM; conditions: read-out: Activity; in short: as §2
# NCI-H23 = test: Cytotoxicity against human NCI-H23 cells assessed as cell growth at 10 uM; conditions: read-out: Activity; in short: as §1
# OVCAR-5 = test: Cytotoxicity against human OVCAR5 cells assessed as cell growth at 10 uM; conditions: read-out: Activity; in short: as §1
# CCRF-CEM = test: Cytotoxicity against human CCRF-CEM cells assessed as cell growth at 10 uM; conditions: read-out: Activity; in short: as §2
# SK-OV-3 = test: Cytotoxicity against human SKOV3 cells assessed as cell growth at 10 uM; conditions: read-out: Activity; in short: as §1
# K562 = test: Cytotoxicity against human K562 cells assessed as cell growth at 10 uM; conditions: read-out: Activity; in short: as §2
# EKVX = test: Cytotoxicity against human EKVX cells assessed as cell growth at 10 uM; conditions: read-out: Activity; in short: as §2
# KM12 = test: Cytotoxicity against human KM12 cells assessed as cell growth at 10 uM; conditions: read-out: Activity; in short: as §1
# HCT-15 = test: Cytotoxicity against human HCT15 cells assessed as cell growth at 10 uM; conditions: read-out: Activity; in short: as §2
# SNB-75 = test: Cytotoxicity against human SNB75 cells assessed as cell growth at 10 uM; conditions: read-out: Activity; in short: as §1
# HOP-62 = test: Cytotoxicity against human HOP62 cells assessed as cell growth at 10 uM; conditions: read-out: Activity; in short: as §2
# MOLT-4 = test: Cytotoxicity against human MOLT4 cells assessed as cell growth at 10 uM; conditions: read-out: Activity; in short: as §1
# SF-539 = test: Cytotoxicity against human SF539 cells assessed as cell growth at 10 uM; conditions: read-out: Activity; in short: as §1
smiles,measurement,setting,value
COc1cc(C)cc(-c2nn(CC#N)cc2-c2ccnc(-c3ccc(C#N)cc3)c2)c1,growth at 10 µM,SK-MEL-28,104%
same,growth at 10 µM,OVCAR-3,102%
same,growth at 10 µM,SR,106%
same,growth at 10 µM,NCI/ADR-RES,76.8%
same,growth at 10 µM,M14,104%
same,growth at 10 µM,RXF 393,76.5%
same,inhibition of growth at 10 µM,[1],14.4%
same,growth at 10 µM,HCT-116,80.3%
same,growth at 10 µM,UO-31,64.2%
same,growth at 10 µM,[2],89.7%
same,growth at 10 µM,SK-MEL-5,63.4%
same,growth at 10 µM,CAKI-1,82.2%
same,growth at 10 µM,DU-145,109%
same,growth at 10 µM,ACHN,81.4%
same,growth at 10 µM,A549,83.6%
same,growth at 10 µM,PC-3,85.9%
same,growth at 10 µM,SF-295,102%
same,growth at 10 µM,NCI-H322M,91.3%
same,growth at 10 µM,SK-MEL-2,89.9%
same,growth at 10 µM,UACC-62,59.4%
same,growth at 10 µM,HOP-92,75.3%
same,growth at 10 µM,LOX IMVI,80.7%
same,growth at 10 µM,UACC-257,89.8%
same,growth at 10 µM,TK-10,84.7%
same,growth at 10 µM,A498,82.2%
same,growth at 10 µM,HT-29,85.2%
same,growth at 10 µM,OVCAR-4,76.2%
same,growth at 10 µM,OVCAR-8,84.2%
same,growth at 10 µM,SF-268,106%
same,growth at 10 µM,SN12C,85.1%
same,growth at 10 µM,MDA-MB-435,102%
same,growth at 10 µM,NCI-H460,104%
same,growth at 10 µM,Malme-3M,111%
same,growth at 10 µM,IGROV-1,90.9%
same,growth at 10 µM,[3],93.4%
same,growth at 10 µM,BT-549,99.3%
same,growth at 10 µM,HL-60(TB),93.6%
same,growth at 10 µM,NCI-H522,70.4%
same,growth at 10 µM,MDA-MB-231,80.8%
same,growth at 10 µM,MCF7,43.3%
same,growth at 10 µM,MDA-MB-468,42.9%
same,growth at 10 µM,U-251,91.2%
same,growth at 10 µM,SW-620,101%
same,growth at 10 µM,SNB-19,79.1%
same,growth at 10 µM,COLO 205,95.8%
same,growth at 10 µM,NCI-H226,78.8%
same,growth at 10 µM,786-0,96.5%
same,growth at 10 µM,T47D,37.6%
same,growth at 10 µM,HCC 2998,89.3%
same,growth at 10 µM,NCI-H23,83.1%
same,growth at 10 µM,OVCAR-5,97.9%
same,growth at 10 µM,CCRF-CEM,85.6%
same,growth at 10 µM,SK-OV-3,90.3%
same,growth at 10 µM,K562,82%
same,growth at 10 µM,EKVX,92%
same,growth at 10 µM,KM12,102%
same,growth at 10 µM,HCT-15,75.9%
same,growth at 10 µM,SNB-75,57.4%
same,growth at 10 µM,HOP-62,96.5%
same,growth at 10 µM,MOLT-4,71.8%
same,growth at 10 µM,SF-539,89.1%
